# Test results as given in ChEMBL document CHEMBL2034934, “Isodesacetyluvaricin, an Annonaceous acetogenin, specifically inhibits gene expression of cyclooxygenase-2” (J Nat Prod, 2012).
# The source made the active and inactive calls. The rule behind the calls is not given here.
# Key:
# A-431 [1] = experiment: Cytotoxicity against EGF-stimulated human A431 cells at 1 to 5 uM after 24 hrs by WST1 assay; type: cell-based; conditions: a-431, 24 h
# Summary of the method: (§1)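 A431 cells serum-starved 24 h, pretreated 30 min at 1 or 5 μM, then EGF 25 ng/mL for 24 h or 48 h. WST-1 reagent 5–10 min at 37 °C; absorbance 450 nm, reference 600 nm.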
# A-431 [2] = experiment: Cytotoxicity against EGF-stimulated human A431 cells at 1 to 5 uM after 48 hrs by WST1 assay; type: cell-based; conditions: a-431, 48 h; summary of the method: as §1
# A-431 [3] = experiment: Antiinflammatory activity in human A431 cells assessed as inhibition of EGF-stimulated COX2 mRNA level pretreated for 30 mins before EGF challenge measured after 3 hrs by RT-PCR analysis; type: functional, cell-based
# Summary of the method: (§2)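 A431 cells serum-starved 24 h, pretreated 30 min at 0.1, 1 or 5 μM, then EGF 25 ng/mL for 3 h. Total RNA by Trizol, reverse-transcribed; COX-1 and COX-2 amplified by PCR (35 cycles: 94 °C 30 s, 58 °C 30 s, 72 °C 1 min). Products run on 2% agarose, ethidium bromide stained.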
# A-431 [4] = experiment: Antiinflammatory activity in human A431 cells assessed as inhibition of EGF-stimulated COX1 mRNA level pretreated for 30 mins before EGF challenge measured after 3 hrs by RT-PCR analysis; type: functional, cell-based; summary of the method: as §2
# RAW264.7 = experiment: Antiinflammatory activity in mouse RAW264.7 cells assessed as inhibition of LPS-stimulated COX2 expression pretreated for 30 mins before LPS challenge measured after 3 hrs by RT-PCR analysis; type: functional, cell-based
# Summary of the method: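 Raw 264.7 mouse macrophages serum-starved 24 h, pretreated 30 min at 0.1, 1 or 5 μM, then LPS 10 μg/mL for 3 h. Total RNA by Trizol; COX-2 mRNA by RT-PCR (35 cycles), read on agarose gel with ethidium bromide.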
# A-431 [5] = experiment: Antiinflammatory activity in human A431 cells assessed as reduction of EGF-stimulated COX2 promoter activity at 0.1 to 5 uM after 24 hrs by luciferase reporter gene assay; type: functional, cell-based
# Summary of the method: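 A431 cells transiently transfected (Lipofectamine 2000) with 0.5 μg COX-2 promoter luciferase plasmid pXC 918 for 24 h. Then treated with compound and stimulated with EGF. Dual-luciferase read-out normalised to lysate protein; means ± SEM, Student's t-test.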
# A-431 [6] = experiment: Antiinflammatory activity in human A431 cells assessed as reduction of EGF-stimulated COX2 protein expression pretreated with compound before EGF challenge measured by Western blotting analysis; type: functional, cell-based
# Summary of the method: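 A431 cells serum-starved, pretreated with compound, then EGF-stimulated. 40 μg lysate (RIPA) run on 12.5% SDS-PAGE, blotted to nitrocellulose. Probed 16 h at 4 °C with mouse anti-COX-2 (1:2000) and β-actin (1:20 000), anti-mouse IgG secondary, ECL detection.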
# A-431 [7] = experiment: Inhibition of CREB promoter activity in EGF-stimulated human A431 cells at 1 to 5 uM pretreated for 30 mins before EGF challenge measured after 3 hrs by luciferase reporter gene analysis; type: cell-based
# Summary of the method: (§3)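 A431 cells transiently transfected with 0.5 μg CRE-promoter plasmid pXC 80 (CREB) or NFAT-promoter luciferase plasmid. After 24 h, pretreated 30 min at 1 or 5 μM, then EGF 25 ng/mL for 3 h. Luciferase normalised to lysate protein.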
# A-431 [8] = experiment: Inhibition of NFAT promoter activity in EGF-stimulated human A431 cells at 1 to 5 uM pretreated for 30 mins before EGF challenge measured after 3 hrs by luciferase reporter gene analysis; type: cell-based; summary of the method: as §3
# A-431 [9] = experiment: Antiinflammatory activity in human A431 cells assessed as decrease in thapsigargin-induced calcium influx at 1 uM pretreated for 30 mins before thapsigargin challenge measured by fluorescence analysis; type: functional, cell-based
# Summary of the method: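 A431 cells on glass coverslips (24 or 48 h), loaded with 1 μM Fluo-4 at 37 °C for 20 min in the dark. Store-operated influx evoked by 2 μM thapsigargin; Fluo-4 read by time-lapse videomicroscopy; 15–20 cells pooled.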
smiles,measurement,setting,value
CCCCCCCCCC[C@@H](O)[C@H]1CC[C@H]([C@H]2CC[C@H]([C@H](O)CCCCCCCCCCCCC3=C[C@H](C)OC3=O)O2)O1 [ISODESAACETYLUVARICIN],Activity,A-431 [1],Non-toxic
same,Activity,A-431 [2],Non-toxic
same,inhibition,A-431 [3],Dose-dependent effect
same,inhibition,A-431 [4],inactive
same,inhibition,RAW264.7,Active
same,Activity,A-431 [5],Active
same,Activity,A-431 [6],Dose-dependent effect
same,inhibition,A-431 [7],Active
same,inhibition,A-431 [8],Active
same,Activity,A-431 [9],inactive
